{"data": "Experimental data pooled from the literature", "PIK3CG": "Phosphatidylinositol 4,5-bisphosphate 3-kinase catalytic subunit gamma isoform (PIK3CG, Homo sapiens, UniProt P48736)", "PTGS2": "Prostaglandin G/H synthase 2 (PTGS2, Homo sapiens, UniProt P35354)", "Inositol-tetrakisphosphate 1-kinase": "Inositol-tetrakisphosphate 1-kinase (Homo sapiens, UniProt Q13572)", "CHRM3": "Muscarinic acetylcholine receptor M3 (CHRM3, Homo sapiens, UniProt P20309)", "note": "Protocols differ between the studies behind these lines."}
{"Structure (SMILES)": "C=C(F)C(=O)N1CCN(c2nc(OC[C@@H]3CCCN3C)nc3c2CCN(c2cccc4cccc(Cl)c24)C3)C[C@@H]1CC#N", "target": "GTPase NRas (NRAS, Homo sapiens, UniProt P01111, C181S/C186S/G12C)", "assay": "enzyme activity, inhibitor", "IC50 [µM]": 0.747}
{"Structure (SMILES)": "CN(C)C(=O)c1cc2cnc(Nc3cc(C(F)(F)F)c(-c4ccc5c(=O)cc(N6CCOCC6)oc5c4)cn3)nc2n1C1CCCC1", "target": "PIK3CG", "assay": "enzyme activity, inhibitor, radiometric", "IC50 [µM]": "> 10"}
{"Structure (SMILES)": "CC(C)c1cccc(C(C)C)c1N=C1C(=O)N(Cc2ccc(Br)cc2)c2ccccc21", "target": "PIK3CG", "assay": "enzyme activity, inhibitor, ADP detection", "IC50 [µM]": 0.00406}
{"Structure (SMILES)": "COc1cc(C=NNC(=O)c2cc(-c3ccccc3)n(-c3ccc(S(N)(=O)=O)cc3)n2)cc(OC)c1OC", "target": "PTGS2", "assay": "enzyme activity, inhibitor", "IC50 [µM]": 2.69}
{"Structure (SMILES)": "CCc1ccc(N=C2C(=O)N(Cc3ccccc3)c3ccccc32)cc1", "target": "PIK3CG", "assay": "enzyme activity, inhibitor, ADP detection", "IC50 [µM]": 0.00209}
{"Structure (SMILES)": "Nc1ncnc2c1cnn2C1CCCCC1", "target": "Inositol-tetrakisphosphate 1-kinase", "assay": "enzyme activity, inhibitor, ADP detection", "IC50 [µM]": 0.44}
{"Structure (SMILES)": "NS(=O)(=O)c1ccc(-n2nc(C(=O)NN=Cc3ccc(O)cc3)cc2-c2ccccc2)cc1", "target": "PTGS2", "assay": "enzyme activity, inhibitor", "IC50 [µM]": 1.42}
{"Structure (SMILES)": "C=CCN1C(=O)C(=Nc2cccc(C)c2)c2ccccc21", "target": "PIK3CG", "assay": "enzyme activity, inhibitor, ADP detection", "IC50 [µM]": 0.0243}
{"Structure (SMILES)": "FC(F)(F)CN1CC(n2cc(Oc3ccn4nc(Cl)cc4n3)cn2)C1", "target": "Very long chain fatty acid elongase 7 (Homo sapiens, UniProt A1L3X0)", "assay": "enzyme activity, inhibitor", "IC50 [µM]": "> 99"}
{"Structure (SMILES)": "COc1cc(NC(=O)c2cnn(-c3ccc([N+](=O)[O-])cc3)c2C(F)(F)F)cc(OC)c1OC", "target": "PTGS2", "assay": "enzyme activity, inhibitor", "IC50 [µM]": 4.82}
{"Structure (SMILES)": "O=C(CCNC(=O)CNC(=O)CC(c1ccccc1)(c1ccccc1)c1ccccc1)NC[C@H]1CCCN(Cc2ccc(F)cc2)C1", "target": "CHRM3", "assay": "ligand displacement, radioligand", "setting": "cell membranes", "IC50 [µM]": 0.4}
{"Structure (SMILES)": "O=C1C(=Nc2ccccc2Br)c2ccccc2N1Cc1ccccc1", "target": "PIK3CG", "assay": "enzyme activity, inhibitor, ADP detection", "IC50 [µM]": 0.0076}
{"Structure (SMILES)": "O=C(CCNC(=O)CNC(=O)CC(c1ccccc1)(c1ccccc1)c1ccccc1)NCC1CCN(Cc2ccc(F)cc2)CC1", "target": "CHRM3", "assay": "ligand displacement, radioligand", "setting": "cell membranes", "IC50 [µM]": 15.1}
{"Structure (SMILES)": "Nc1ncnc2c1ncn2[C@@H]1O[C@H](CO)[C@@H](O)[C@@H]1F", "target": "Inositol-tetrakisphosphate 1-kinase", "assay": "enzyme activity, inhibitor", "IC50 [µM]": 0.86}
{"Structure (SMILES)": "CC(=NNC(=O)c1cc(-c2ccccc2)n(-c2ccc(S(N)(=O)=O)cc2)n1)c1ccc(Br)cc1", "target": "PTGS2", "assay": "enzyme activity, inhibitor", "IC50 [µM]": 1.25}
{"Structure (SMILES)": "COc1cc(N=C2C(=O)Nc3ccccc32)cc(OC)c1", "target": "PIK3CG", "assay": "enzyme activity, inhibitor, ADP detection", "IC50 [µM]": 0.00786}
{"Structure (SMILES)": "CN(C)C(=O)c1cc2cnc(Nc3cccc4c(=O)cc(N5CCOCC5)oc34)nc2n1C1CCCC1", "target": "PIK3CG", "assay": "enzyme activity, inhibitor, radiometric", "IC50 [µM]": 1.42}
{"Structure (SMILES)": "Nc1ncnc2c1ncn2C1CCCO1 (stereo not drawn)", "target": "Inositol-tetrakisphosphate 1-kinase", "assay": "enzyme activity, inhibitor, ADP detection", "IC50 [µM]": 0.92}
{"Structure (SMILES)": "CN(C)C(=O)c1cc2cnc(Nc3cccc(-c4cccc5c(=O)cc(N6CCOCC6)oc45)c3)nc2n1C1CCCC1", "target": "PIK3CG", "assay": "enzyme activity, inhibitor, radiometric", "IC50 [µM]": 6.04}
{"Structure (SMILES)": "O=C1Nc2ccccc2/C1=N/c1ccccc1Br", "target": "PIK3CG", "assay": "enzyme activity, inhibitor, ADP detection", "IC50 [µM]": 0.176}
{"Structure (SMILES)": "CN(C)C(=O)c1cc2cnc(Nc3ccc(-c4cccc5c(=O)cc(N6CCNCC6)oc45)cc3)nc2n1C1CCCC1", "target": "PIK3CG", "assay": "enzyme activity, inhibitor, radiometric", "IC50 [µM]": "> 10"}
{"Structure (SMILES)": "Cc1ccc(CN2C(=O)C(=Nc3c(C(C)C)cccc3C(C)C)c3ccccc32)cc1", "target": "PIK3CG", "assay": "enzyme activity, inhibitor, ADP detection", "IC50 [µM]": 0.0186}
{"Structure (SMILES)": "CN(C)C(=O)c1cc2cnc(Nc3ccc(-c4cccc5c(=O)cc(N6CCOCC6)oc45)cc3)nc2n1C1CCCC1", "target": "PIK3CG", "assay": "enzyme activity, inhibitor, radiometric", "IC50 [µM]": "> 10"}
{"Structure (SMILES)": "Nc1ncnc2c1ncn2[C@@H]1O[C@H](CO)C[C@H]1O", "target": "Inositol-tetrakisphosphate 1-kinase", "assay": "enzyme activity, inhibitor, ADP detection", "IC50 [µM]": 2.4}
